# Reference: ChEMBL document CHEMBL3112469, “Substituted 2-phenylimidazopyridines: a new class of drug leads for human African trypanosomiasis” (J Med Chem, 2014)
# Assays:
# [1] = system: Trypanosoma brucei brucei; assay: Antiparasitic activity against Trypanosoma brucei brucei BF427 assessed as growth inhibition by Alamar Blue assay; assay type: functional, organism-based
# Method in brief: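 Bloodstream-form T. brucei brucei BF427 grown with serial compound dilutions, each tested in triplicate. Growth quantified with AlamarBlue. Pentamidine isothionate included in every assay as positive control.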
# L6 = assay: Cytotoxicity against rat L6 cells after 48 hrs by Alamar Blue assay; assay type: cell-based; details: l6, 48 h
# [2] = Cytotoxicity against human CRL8155 cells after 48 hrs by Alamar Blue assay; assay type: cell-based; details: crl8155, 48 h
# HepG2 = assay: Cytotoxicity against human HepG2 cells after 48 hrs by Alamar Blue assay; assay type: cell-based; details: hepg2, 48 h
SMILES,EC50 [1] [µM],CC50 (L6) [µM],CC50 [2] [µM],CC50 (HepG2) [µM]
CC(=O)c1cccc(-c2cnc3[nH]c(-c4cc(NC(=O)N5CCCC5)ccc4F)nc3c2)c1,0.003,–,–,–
O=C(Nc1ccc(Cl)c(-c2nc3ccccc3o2)c1)c1ccco1,> 20,–,–,–
O=C(Nc1ccc(Cl)c(C(=O)N2CCOCC2)c1)c1ccco1,> 20,–,–,–
Fc1ccc(NC(=S)c2ccco2)cc1-c1nc2ncccc2o1,0.41,> 50,–,–
O=C(Nc1ccc(F)c(-c2nc3cc(-c4cccnc4)cnc3[nH]2)c1)N1CCCC1,0.005,–,14,> 50
O=C(Nc1ccc(F)c(-c2nc3ncc(-c4ccc(-c5ccccc5)cc4)cc3o2)c1)c1ccco1,0.42,> 50,–,–
O=C(Nc1ccc(F)c(-c2nc3cc(-c4cncc(N5CCCC5)c4)cnc3[nH]2)c1)N1CCCC1,0.02,–,8,> 50
Fc1ccc(NCc2ccccc2)cc1-c1nc2ncccc2o1,> 20,–,–,–
O=C(Nc1ccc(F)c(-c2nc3c(Cl)ccnc3[nH]2)c1)c1ccco1,0.12,–,–,–
CN(C(=O)c1ccco1)c1ccc(F)c(-c2nc3ncccc3o2)c1,> 10,> 50,–,–
O=C(Nc1ccc(F)c(-c2nc3ncccc3o2)c1)c1cc2ccccc2o1,> 10,> 50,–,–
O=C(Nc1ccc(F)c(-c2nc3cc(-c4cccc(Cl)c4)cnc3[nH]2)c1)N1CCCC1,0.002,–,2.8,> 50
N#Cc1ccc(NC(=O)c2ccco2)cc1-c1nc2ncccc2o1,0.4,> 50,–,–
O=C(Nc1ccc(-c2ccc(F)c(F)c2)c(-c2nc3ncccc3o2)c1)c1ccco1,> 50,> 50,–,–
COc1cccc(-c2cnc3[nH]c(-c4cc(NC(=O)N5CCCC5)ccc4F)nc3c2)c1,0.01,–,3.6,35
CC(=O)N(C(=O)c1ccco1)c1ccc(F)c(-c2nc3ncccc3o2)c1,0.5,–,–,–
O=C(Nc1ccc(F)c(-c2nc3cnccc3o2)c1)c1ccco1,> 20,–,–,–
O=C(Nc1ccc(F)c(-c2nc3ncccc3o2)c1)c1ccoc1,0.15,> 50,–,–
Fc1ccc(N(Cc2ccccc2)Cc2ccccc2)cc1-c1nc2ncccc2o1,1.1,> 50,–,–
O=C(Nc1ccc(Cl)c(C(=O)N2CCNCC2)c1)c1ccco1,> 20,–,–,–
Cn1cccc1C(=O)Nc1ccc(F)c(-c2nc3ncccc3o2)c1,1.1,> 50,–,–
Cc1ccccc1C(=O)Nc1ccc(Cl)c(-c2nc3ccccc3o2)c1,> 20,–,–,–
O=C(Nc1ccc(F)c(-c2nc3cccnc3[nH]2)c1)c1ccco1,0.2,–,–,–
Cc1cccc(-c2cnc3[nH]c(-c4cc(NC(=O)N5CCCC5)ccc4F)nc3c2)c1,0.002,–,5,10
O=C(Nc1ccc(Cl)c(-c2nc3ncccc3o2)c1)N1CCCC1,0.09,–,> 50,> 50

SMILES,EC50 [1] [µM],CC50 (L6) [µM],CC50 [2] [µM],CC50 (HepG2) [µM]
O=C(Nc1ccc(F)c(-c2nc3ncccc3o2)c1)c1cccnc1,7,> 50,–,–
O=C(Nc1ccc(F)c(-c2nc3cc(-c4ccsc4)cnc3[nH]2)c1)N1CCCC1,0.002,–,6,> 50
O=C(Nc1ccc(F)c(-c2nc3cc(-c4cncc(Cl)c4)cnc3[nH]2)c1)N1CCCC1,0.005,–,38,> 50
O=C(Nc1ccc(F)c(-c2nc3ncccc3o2)c1)c1ccco1,0.12,> 50,–,–
O=C(Nc1ccc(F)c(-c2nc3cc(-c4cccc(OC(F)(F)F)c4)cnc3[nH]2)c1)N1CCCC1,0.03,–,11,> 50
Nc1cccc(-c2cnc3[nH]c(-c4cc(NC(=O)N5CCCC5)ccc4F)nc3c2)c1,0.01,–,5,40
O=C(Nc1ccc(Cl)c(-c2nc3ncccc3o2)c1)N1CCCCC1,1.9,–,–,–
O=C(Nc1ccc(Cl)c(-c2nc3ccccc3o2)c1)c1cccc(F)c1,> 20,–,–,–
O=C(Nc1ccc(Cl)c(-c2nc3ccccc3o2)c1)c1ccccc1,> 20,–,–,–
Cc1cc(-c2cnc3[nH]c(-c4cc(NC(=O)N5CCCC5)ccc4F)nc3c2)ccc1F,0.02,–,> 50,–
CN1CCN(C(=O)c2cc(NC(=O)c3ccco3)ccc2Cl)CC1,> 20,–,–,–
Cc1ccc(C(=O)Nc2ccc(F)c(-c3nc4ncccc4o3)c2)o1,0.2,> 50,–,–
CC(=O)Nc1ccc(F)c(-c2nc3ncccc3o2)c1,> 20,> 50,–,–
COc1ccc(-c2cnc3nc(-c4cc(NC(=O)c5ccco5)ccc4F)oc3c2)cc1,0.17,–,–,–
O=S(=O)(Nc1ccc(Cl)c(-c2nc3ncccc3o2)c1)c1ccccc1,> 20,> 50,–,–
Cc1cccc(C(=O)Nc2ccc(Cl)c(-c3nc4ccccc4o3)c2)c1,> 20,–,–,–
O=C(Nc1ccc(F)c(-c2nc3cc(-c4cccs4)cnc3[nH]2)c1)N1CCCC1,0.004,–,9,–
O=C(Nc1ccc(Cl)c(-c2nc3ccccc3o2)c1)c1ccccc1F,> 20,–,–,–
N#Cc1cnc2nc(-c3cc(NC(=O)c4ccco4)ccc3F)oc2c1,0.38,> 50,–,–
O=C(Nc1ccccc1)Nc1ccc(Cl)c(-c2nc3ncccc3o2)c1,12,> 50,–,–
O=C(Nc1ccc(-c2ccncc2)c(-c2nc3ncccc3o2)c1)c1ccco1,> 20,–,–,–
CN(C)C(=O)Nc1ccc(Cl)c(-c2nc3ncccc3o2)c1,0.4,> 50,–,–
O=C(Nc1ccc(-c2ccc(F)cc2)c(-c2nc3ncccc3o2)c1)c1ccco1,> 50,> 50,–,–
COc1ccc(NC(=O)c2ccco2)cc1-c1nc2ncccc2o1,> 10,> 50,–,–
O=C(Nc1ccc(F)c(-c2nc3ncccc3o2)c1)C1CCCO1 (stereo not drawn),> 10,–,–,–

SMILES,EC50 [1] [µM],CC50 (L6) [µM],CC50 [2] [µM],CC50 (HepG2) [µM]
O=C(Nc1ccc(F)c(C(=O)Nc2ccc(Cl)cn2)c1)c1ccco1,7,–,–,–
O=C(Nc1ccc(Cl)c(-c2nc3ncccc3o2)c1)c1cccs1,1.5,> 50,–,–
Cn1cncc1C(=O)Nc1ccc(F)c(-c2nc3ncccc3o2)c1,> 20,> 50,–,–
CS(=O)(=O)Nc1ccc(Cl)c(-c2nc3ncccc3o2)c1,6.1,> 50,–,–
O=C(Nc1ccc(F)c(-c2nc3ncc(Br)cc3o2)c1)c1ccco1,0.23,> 50,–,–
Cc1ccc(NC(=O)c2ccco2)cc1-c1nc2ncccc2o1,0.43,> 50,–,–
N=C(N)c1ccc(OCCCCCOc2ccc(C(=N)N)cc2)cc1 [PENTAMIDINE],0.00174,–,–,–
O=C(Nc1ccc(F)c(-c2nc3cc(-c4ccccc4Cl)cnc3[nH]2)c1)N1CCCC1,0.005,–,–,–
O=C(Nc1ccc(F)c(-c2nc3ncccc3o2)c1)c1cnccn1,0.9,> 50,–,–
O=C(Nc1ccc(F)c(CNc2ccc(Cl)cn2)c1)c1ccco1,> 10,–,–,–
CNC(=O)Nc1ccc(F)c(-c2nc3ncccc3o2)c1,3.8,> 50,–,–
Nc1ccc(Cl)c(-c2nc3ncccc3o2)c1,> 20,–,–,–
CCN(CC)CCCC(C)Nc1c2ccc(Cl)cc2nc2ccc(OC)cc12 (stereo not drawn) [QUINACRINE],–,–,3.92,9.78
O=C(Nc1ccc(F)c(-c2nc3cc(F)cnc3[nH]2)c1)c1ccco1,0.2,–,–,–
O=C(Nc1ccc(Cl)c(-c2nc3ncccc3o2)c1)c1ccccc1,7.1,> 50,–,–
O=C(Nc1ccc(Cl)c(-c2nc3ccccc3o2)c1)C1CCCCC1,> 20,–,–,–
CC(C)NC(=O)Nc1ccc(Cl)c(-c2nc3ncccc3o2)c1,1,> 50,–,–
O=C(Nc1ccc(F)c(-c2nc3ncccc3o2)c1)c1cnco1,1.9,> 50,–,–
Cc1ccoc1C(=O)Nc1ccc(F)c(-c2nc3ncccc3o2)c1,0.1,> 50,–,–
O=C(Nc1ccc(F)c(-c2nc3cc(-c4cnc(Cl)nc4)cnc3[nH]2)c1)N1CCCC1,0.04,14.3,–,–
COc1cc([C@@H]2c3cc4c(cc3[C@H](O)[C@H]3COC(=O)[C@H]23)OCO4)cc(OC)c1OC [PODOFILOX],–,0.014,–,–
O=C(Nc1ccc(F)c(-c2nc3ccc(Cl)nc3[nH]2)c1)c1ccco1,10,–,–,–
O=C(Nc1ccc(F)c(-c2nc3ncc(-c4cccc(Cl)c4)cc3o2)c1)c1ccco1,0.05,> 50,–,–
